From ChEMBL document CHEMBL1141588, “Pyrrolo[2,3-a]carbazoles as potential cyclin dependent kinase 1 (CDK1) Inhibitors. Synthesis, biological evaluation, and binding mode through docking simulations” (J Med Chem, 2008)
Calls of active or inactive are those of the source. No cut-off for these calls is given here.

Experiments:
[1] = target: Cyclin-dependent kinase 1/cyclin B1 (Homo sapiens, UniProt P06493); experiment: Inhibition of CDK1/cyclin B by MESACUP assay; assay type: protein-complex assay
Cyclin-dependent kinase 1/cyclin B1, sequence (P06493 whole entry): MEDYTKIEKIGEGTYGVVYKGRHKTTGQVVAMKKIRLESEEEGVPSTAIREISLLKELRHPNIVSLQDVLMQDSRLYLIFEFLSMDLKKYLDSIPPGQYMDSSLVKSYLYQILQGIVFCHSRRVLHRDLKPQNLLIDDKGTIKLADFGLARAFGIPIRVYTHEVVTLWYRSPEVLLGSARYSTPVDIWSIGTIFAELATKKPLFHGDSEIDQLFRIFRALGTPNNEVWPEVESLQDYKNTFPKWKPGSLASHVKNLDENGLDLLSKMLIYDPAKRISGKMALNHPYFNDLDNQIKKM
Cyclin-dependent kinase 1/cyclin B1, sequence (P14635 whole entry, further chain): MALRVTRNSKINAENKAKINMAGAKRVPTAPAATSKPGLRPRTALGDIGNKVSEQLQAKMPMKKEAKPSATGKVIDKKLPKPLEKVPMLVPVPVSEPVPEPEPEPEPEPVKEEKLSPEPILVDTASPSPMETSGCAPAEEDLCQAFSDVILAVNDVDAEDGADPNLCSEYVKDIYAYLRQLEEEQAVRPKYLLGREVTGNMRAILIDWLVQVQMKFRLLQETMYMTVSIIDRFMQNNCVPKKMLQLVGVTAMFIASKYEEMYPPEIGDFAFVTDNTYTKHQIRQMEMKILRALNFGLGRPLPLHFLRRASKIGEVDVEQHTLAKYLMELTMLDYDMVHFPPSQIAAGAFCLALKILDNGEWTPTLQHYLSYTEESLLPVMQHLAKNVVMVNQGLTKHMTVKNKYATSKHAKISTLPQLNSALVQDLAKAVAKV

[2] = target: Angiopoietin-1 receptor (Homo sapiens) (UniProt Q02763); experiment: Inhibition of Tie2 upto 50 uM
Angiopoietin-1 receptor (Homo sapiens), sequence (Q02763 whole entry): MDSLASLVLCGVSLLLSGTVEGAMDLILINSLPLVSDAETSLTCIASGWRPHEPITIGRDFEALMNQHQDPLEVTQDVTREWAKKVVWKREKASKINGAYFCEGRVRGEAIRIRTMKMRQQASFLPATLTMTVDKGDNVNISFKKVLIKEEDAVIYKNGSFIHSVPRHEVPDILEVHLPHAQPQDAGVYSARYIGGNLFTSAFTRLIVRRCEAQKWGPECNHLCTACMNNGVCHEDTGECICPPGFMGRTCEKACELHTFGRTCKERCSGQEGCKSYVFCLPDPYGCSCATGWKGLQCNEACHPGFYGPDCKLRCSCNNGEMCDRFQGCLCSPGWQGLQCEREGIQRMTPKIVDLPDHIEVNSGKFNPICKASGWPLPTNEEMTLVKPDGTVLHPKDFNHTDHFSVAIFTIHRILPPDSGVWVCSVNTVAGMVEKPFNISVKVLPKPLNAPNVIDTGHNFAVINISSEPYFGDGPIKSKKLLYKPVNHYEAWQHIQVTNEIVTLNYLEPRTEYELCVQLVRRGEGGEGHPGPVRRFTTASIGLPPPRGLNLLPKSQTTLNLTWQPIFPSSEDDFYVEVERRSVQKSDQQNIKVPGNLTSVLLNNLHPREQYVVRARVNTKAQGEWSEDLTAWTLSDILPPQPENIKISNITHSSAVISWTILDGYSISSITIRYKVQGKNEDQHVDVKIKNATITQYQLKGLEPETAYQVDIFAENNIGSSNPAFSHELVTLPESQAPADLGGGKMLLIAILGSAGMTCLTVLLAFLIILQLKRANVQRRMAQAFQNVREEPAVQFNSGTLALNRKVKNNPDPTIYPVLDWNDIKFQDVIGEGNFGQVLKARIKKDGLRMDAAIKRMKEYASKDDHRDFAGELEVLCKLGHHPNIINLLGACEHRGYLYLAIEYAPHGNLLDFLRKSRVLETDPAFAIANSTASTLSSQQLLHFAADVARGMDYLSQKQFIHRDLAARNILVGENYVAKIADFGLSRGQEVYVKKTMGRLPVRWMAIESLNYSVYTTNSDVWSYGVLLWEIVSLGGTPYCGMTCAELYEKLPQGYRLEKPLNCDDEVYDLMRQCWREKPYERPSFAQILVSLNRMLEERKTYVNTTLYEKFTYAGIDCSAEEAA

[3] = target: Epidermal growth factor receptor (Homo sapiens) (UniProt P00533); experiment: Inhibition of EGFR upto 50 uM
[4] = Inhibition of FGFR upto 50 uM
[5] = Inhibition of CDK1/cyclin A at 50 uM
[6] = target: Vascular endothelial growth factor receptor 3 (Homo sapiens) (UniProt P35916); experiment: Inhibition of Flt4 upto 50 uM
Vascular endothelial growth factor receptor 3 (Homo sapiens), sequence (P35916 whole entry): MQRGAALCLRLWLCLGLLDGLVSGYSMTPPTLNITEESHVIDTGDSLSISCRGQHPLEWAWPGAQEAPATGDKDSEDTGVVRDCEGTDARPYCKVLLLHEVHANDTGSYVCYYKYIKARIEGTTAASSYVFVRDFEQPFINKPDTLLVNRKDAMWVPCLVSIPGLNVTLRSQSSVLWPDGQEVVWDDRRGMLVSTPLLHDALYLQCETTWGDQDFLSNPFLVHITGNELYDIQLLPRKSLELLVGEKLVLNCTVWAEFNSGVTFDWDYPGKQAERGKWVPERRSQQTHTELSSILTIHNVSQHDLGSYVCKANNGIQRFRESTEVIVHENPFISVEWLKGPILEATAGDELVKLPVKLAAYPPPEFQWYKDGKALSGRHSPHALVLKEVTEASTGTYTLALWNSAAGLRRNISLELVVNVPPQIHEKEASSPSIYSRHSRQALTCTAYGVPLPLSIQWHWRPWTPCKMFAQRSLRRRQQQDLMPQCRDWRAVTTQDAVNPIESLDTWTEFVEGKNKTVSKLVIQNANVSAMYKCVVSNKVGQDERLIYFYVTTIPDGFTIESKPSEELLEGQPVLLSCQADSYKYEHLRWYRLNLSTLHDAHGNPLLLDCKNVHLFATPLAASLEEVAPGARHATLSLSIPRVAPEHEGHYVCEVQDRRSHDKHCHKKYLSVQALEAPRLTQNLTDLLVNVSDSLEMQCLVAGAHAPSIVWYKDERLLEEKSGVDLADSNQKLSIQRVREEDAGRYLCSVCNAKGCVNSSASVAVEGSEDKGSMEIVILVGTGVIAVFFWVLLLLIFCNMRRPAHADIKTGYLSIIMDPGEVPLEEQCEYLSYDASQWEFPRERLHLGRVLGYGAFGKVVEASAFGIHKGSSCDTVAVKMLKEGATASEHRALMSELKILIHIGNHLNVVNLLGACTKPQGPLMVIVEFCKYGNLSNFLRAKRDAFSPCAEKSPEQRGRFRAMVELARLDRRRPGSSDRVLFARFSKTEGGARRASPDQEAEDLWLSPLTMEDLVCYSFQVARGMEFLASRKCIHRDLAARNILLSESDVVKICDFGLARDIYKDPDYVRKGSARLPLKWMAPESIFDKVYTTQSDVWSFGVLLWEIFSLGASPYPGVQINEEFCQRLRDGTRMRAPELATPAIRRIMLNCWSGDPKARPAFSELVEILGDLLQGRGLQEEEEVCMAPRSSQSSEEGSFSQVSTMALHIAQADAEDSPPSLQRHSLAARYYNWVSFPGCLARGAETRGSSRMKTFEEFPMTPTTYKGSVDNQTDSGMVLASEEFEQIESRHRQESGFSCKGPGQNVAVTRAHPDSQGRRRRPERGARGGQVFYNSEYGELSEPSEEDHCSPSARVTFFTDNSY

[7] = target: T1, Cyclin-dependent kinase 1/cyclin B1 (Homo sapiens) (UniProt P06493+P14635); experiment: Inhibition of CDK1/cyclin B at 30 uM; assay type: protein-complex assay
T1 sequence (P06493 whole entry, looked up): as the sequence (P06493 whole entry) above
T1 sequence (P14635 whole entry, looked up): as the sequence (P14635 whole entry, further chain) above

[8] = Inhibition of CDK1/cyclin E at 50 uM
[9] = target: T1, Cyclin-dependent kinase 1/cyclin B1 (Homo sapiens); experiment: Inhibition of CDK1/cyclin B at 100 uM; assay type: protein-complex assay
Procedure, shortened: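 CDK1/cyclin B complex activity measured in vitro with the MESACUP cdc2 kinase assay kit. Compounds were tested at 100 µM. Activity was expressed as % CDK1 activity relative to untreated control samples, as mean ± SEM, with statistical comparison against control (P < 0.05, P < 0.001).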

[10] = target: Vascular endothelial growth factor receptor 2 (Homo sapiens) (UniProt P35968); experiment: Inhibition of KDR upto 50 uM
Vascular endothelial growth factor receptor 2 (Homo sapiens), sequence (P35968 whole entry): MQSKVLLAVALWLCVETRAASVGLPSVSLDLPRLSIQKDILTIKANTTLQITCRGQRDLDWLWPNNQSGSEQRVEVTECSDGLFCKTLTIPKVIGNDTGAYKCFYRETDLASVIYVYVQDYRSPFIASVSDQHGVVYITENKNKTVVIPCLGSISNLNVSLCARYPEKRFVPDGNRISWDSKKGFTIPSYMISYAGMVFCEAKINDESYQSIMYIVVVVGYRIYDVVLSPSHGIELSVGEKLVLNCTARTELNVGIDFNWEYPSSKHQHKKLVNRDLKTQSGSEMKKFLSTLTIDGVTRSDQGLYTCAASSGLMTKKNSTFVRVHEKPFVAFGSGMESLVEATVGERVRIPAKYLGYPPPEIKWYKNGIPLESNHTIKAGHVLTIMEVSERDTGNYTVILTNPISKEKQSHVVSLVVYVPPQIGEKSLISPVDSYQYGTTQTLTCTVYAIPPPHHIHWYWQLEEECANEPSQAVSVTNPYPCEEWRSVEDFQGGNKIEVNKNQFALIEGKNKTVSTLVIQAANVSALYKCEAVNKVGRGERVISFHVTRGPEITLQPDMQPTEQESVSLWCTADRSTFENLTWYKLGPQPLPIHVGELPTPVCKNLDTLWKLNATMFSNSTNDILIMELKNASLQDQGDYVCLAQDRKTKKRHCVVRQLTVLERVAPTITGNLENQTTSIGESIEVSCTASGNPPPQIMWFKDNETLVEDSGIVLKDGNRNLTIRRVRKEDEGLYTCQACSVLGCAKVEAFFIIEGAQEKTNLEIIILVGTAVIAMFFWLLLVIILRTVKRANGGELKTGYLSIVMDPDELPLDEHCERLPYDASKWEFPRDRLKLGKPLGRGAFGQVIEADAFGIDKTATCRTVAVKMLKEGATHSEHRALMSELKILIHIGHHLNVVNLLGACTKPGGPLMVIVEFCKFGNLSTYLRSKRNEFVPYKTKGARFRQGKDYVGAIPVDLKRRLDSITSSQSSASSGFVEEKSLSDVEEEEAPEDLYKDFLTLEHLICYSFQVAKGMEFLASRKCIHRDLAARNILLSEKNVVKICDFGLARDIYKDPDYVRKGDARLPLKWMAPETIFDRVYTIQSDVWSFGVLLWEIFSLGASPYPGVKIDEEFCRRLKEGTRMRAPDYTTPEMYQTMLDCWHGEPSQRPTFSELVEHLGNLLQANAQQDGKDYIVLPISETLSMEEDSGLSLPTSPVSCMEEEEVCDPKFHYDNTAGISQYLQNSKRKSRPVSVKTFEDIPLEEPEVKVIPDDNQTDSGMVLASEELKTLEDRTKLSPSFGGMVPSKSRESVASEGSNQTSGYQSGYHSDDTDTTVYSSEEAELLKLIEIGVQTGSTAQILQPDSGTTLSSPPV

[11] = Inhibition of IGFR upto 50 uM

Q: For `CCOC(=O)c1cc2ccc3c4cc(Cl)ccc4[nH]c3c2[nH]1`, which IC50 [1] is on record?
A: > 100 µM

Q: For `CCOC(=O)c1cc2ccc3c4ccc(Cl)cc4[nH]c3c2[nH]1`, which IC50 [1] is on record?
A: > 100 µM

Q: With `CCOC(=O)c1cc2ccc3c4cc(OC)ccc4[nH]c3c2[nH]1` as the compound, how does the IC50 [1] read?
A: > 100 µM

Q: With `CCOC(=O)c1cc2ccc3c4cc(C)ccc4[nH]c3c2[nH]1` as the compound, how does the IC50 [1] read?
A: > 100 µM

Q: Which results are given for `CCOC(=O)c1cc2ccc3c4cccc(Cl)c4[nH]c3c2[nH]1`?
A: Activity [2]: inactive; Activity [3]: inactive; Activity [4]: inactive; IC50 [1]: 15 µM; Activity [5]: inactive; Activity [6]: inactive; inhibition [7]: 50%; Activity [8]: inactive; inhibition [9]: 90%; Activity [10]: inactive; Activity [11]: inactive

Q: For `CCOC(=O)c1cc2ccc3c([nH]c4cccc(Cl)c43)c2[nH]1`, which IC50 [1] is on record?
A: > 100 µM

Q: With `CCOC(=O)c1cc2ccc3c4ccccc4[nH]c3c2[nH]1` as the compound, how does the IC50 [1] read?
A: > 100 µM
